Test results reported in publication PMC3383389 (Molecular and Biochemical Parasitology, 2012).

Key:
[1] = molecular target: T1, TbMCP-1 (Trypanosoma brucei, UniProt Q386R0); assay: inhibition of FA-Ala-Lys hydrolysis after pre-incubation; format: biochemical; conditions: read-out: % residual activity at 5 μM
T1 sequence (Q386R0 1-503): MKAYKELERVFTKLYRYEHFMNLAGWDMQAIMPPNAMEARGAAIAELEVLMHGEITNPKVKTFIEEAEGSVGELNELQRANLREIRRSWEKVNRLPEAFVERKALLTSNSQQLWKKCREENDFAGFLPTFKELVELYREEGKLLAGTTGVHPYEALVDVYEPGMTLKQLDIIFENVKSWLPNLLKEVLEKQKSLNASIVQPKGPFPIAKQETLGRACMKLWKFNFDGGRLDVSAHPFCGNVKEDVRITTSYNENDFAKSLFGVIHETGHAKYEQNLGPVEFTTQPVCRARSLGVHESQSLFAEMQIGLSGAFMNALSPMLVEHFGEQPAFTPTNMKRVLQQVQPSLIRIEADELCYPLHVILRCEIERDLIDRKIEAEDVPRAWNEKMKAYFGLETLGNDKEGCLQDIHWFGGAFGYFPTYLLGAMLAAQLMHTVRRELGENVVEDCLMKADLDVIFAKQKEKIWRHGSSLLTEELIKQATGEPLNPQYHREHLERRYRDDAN
In short: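 GST-fused recombinant TbMCP-1 was expressed in E. coli BL21 Codon Plus (DE3), purified on glutathione-agarose and desalted. The enzyme was pre-incubated with test compound (metal chlorides were tested from 1 µM to 1 mM). Activity was then read continuously at 340 nm with 200 µM furyl-acryloyl-Ala-Lys in 100 mM MOPS, pH 7.3, and reported as % residual activity.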

[2] = molecular target: Trypanosoma brucei M32 metallocarboxypeptidase TbMCP-1, N-terminally GST-tagged recombinant enzyme (Trypanosoma brucei (Lister 427)); assay: SEC

stoichiometry N [2] | Compound | remaining activity at 5 µM [1]
 | N=C(N)NCCSC(CC(=O)O)C(=O)O (centres unmarked) [GEMSA] | 9.1 ± 1.2%
2 | Trypanosoma brucei M32 metallocarboxypeptidase TbMCP-1, N-terminally GST-tagged recombinant enzyme | 
